Assay results reported in ChEMBL document CHEMBL1141651, “Discovery of a potent, selective, and orally active proteasome inhibitor for the treatment of cancer” (J Med Chem, 2008).
Activity calls are given as the source filed them. No cut-off for these calls is given here.

Experiments:
[1] = Metabolic stability in rat liver microsomes; type: ADME, Microsome
[2] = Metabolic stability in human liver microsomes; type: ADME, Microsome
Cathepsin G = Cathepsin G (Homo sapiens, UniProt P08311); test: Inhibition of human cathepsin G
[3] = target: Protease (Human immunodeficiency virus 1) (UniProt Q9YQ12); test: Inhibition of HIV1 protease at 10 uM
[4] = Inhibition of human chymotrypsin
Procedure, shortened: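 Cross-reactivity was tested against human pancreas α-chymotrypsin using a fluorogenic specific substrate. Results are expressed as IC50.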

[5] = Inhibition of chymotrypsin-like activity of human erythrocyte 20S proteasome
Procedure, shortened: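 Isolated 20S proteasome purified from human erythrocytes was tested in a fluorimetric kinetic assay of chymotrypsin-like activity. Potency is reported as IC50.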

[6] = target: Coagulation factor X (Homo sapiens) (UniProt P00742); test: Inhibition of human factor 10a at 10 uM
[7] = target: Cathepsin E (Homo sapiens) (UniProt P14091); test: Inhibition of human cathepsin E at 10 uM
[8] = target: Pro-cathepsin H (Homo sapiens) (UniProt P09668); test: Inhibition of human cathepsin H at 10 uM
Renin (Homo sapiens) = Renin (Homo sapiens) (UniProt P00797); test: Inhibition of human renin at 10 uM
[9] = target: Plasma kallikrein (Homo sapiens) (UniProt P03952); test: Inhibition of human plasma kallikrein at 10 uM
Homo sapiens [10] = species on record: Homo sapiens; test: Inhibition of human chymotrypsin at 10 uM
Chymase = Chymase (Homo sapiens, UniProt P23946); test: Inhibition of human chymase
[11] = target: Cathepsin S (Homo sapiens) (UniProt P25774); test: Inhibition of human cathepsin S at 10 uM
[12] = target: Macrophage metalloelastase (Homo sapiens) (UniProt P39900); test: Inhibition of human MMP12 at 10 uM
[13] = Metabolic stability in mouse liver microsomes; type: ADME, Microsome
[14] = Half life in CD1 mouse at 0.8 mg/kg, iv; type: ADME, organism-based; design: dose 0.8 mg/kg, route intravenous; conditions: in vivo
Procedure, shortened: (§1)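 Female Sprague–Dawley rats and CD-1 mice each received a single iv or oral (po) dose. Terminal half-life and systemic clearance were estimated from plasma exposure over time, alongside AUC0→∞, Vss and absolute oral bioavailability.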

[15] = target: Neprilysin (Homo sapiens) (UniProt P08473); test: Inhibition of human NEP at 10 uM
[16] = Half life in CD1 mouse at 4 mg/kg, po; type: ADME, organism-based; design: dose 4 mg/kg, route oral; conditions: in vivo; procedure, shortened: as §1
[17] = target: Neutrophil elastase (Homo sapiens) (UniProt P08246); test: Inhibition of human neutrophil elastase 2 at 10 uM
Chymase (Homo sapiens) = Chymase (Homo sapiens) (UniProt P23946); test: Inhibition of human chymase at 10 uM
[18] = Oral bioavailability in CD1 mouse at 4 mg/kg; type: ADME, organism-based; conditions: in vivo
Procedure, shortened: (§2)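 Single-dose pharmacokinetics after iv or oral administration in female Sprague–Dawley rats and in CD-1 mice; plasma exposure (AUC0–∞) used to derive steady-state volume of distribution, clearance, terminal half-life and absolute oral bioavailability.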

Caspase-8 (Homo sapiens) = Caspase-8 (Homo sapiens) (UniProt Q14790); test: Inhibition of human caspase 8 at 10 uM
[19] = target: Endothelin-converting enzyme 1 (Homo sapiens) (UniProt P42892); test: Inhibition of human ECE1 at 10 uM
[20] = target: Disintegrin and metalloproteinase domain-containing protein 17 (Homo sapiens) (UniProt P78536); test: Inhibition of human TACE at 10 uM
[21] = Metabolic stability in dog liver microsomes; type: ADME, Canis lupus familiaris, Microsome
[22] = Clearance in CD1 mouse at 0.8 mg/kg, iv; type: ADME, organism-based; design: dose 0.8 mg/kg, route intravenous; conditions: in vivo; procedure, shortened: as §1
[23] = Inhibition of bovine alpha chymotrypsin; design: species or system Bos taurus
[24] = Protein binding in dog plasma; type: ADME, cell-free, Canis lupus familiaris; conditions: read-out: PPB (converted)
[25] = target: Matrilysin (Homo sapiens) (UniProt P09237); test: Inhibition of human MMP7 at 10 uM
[26] = target: Dipeptidyl peptidase 4 (Homo sapiens) (UniProt P27487); test: Inhibition of human DPP4 at 10 uM
Homo sapiens [27] = species on record: Homo sapiens; test: Inhibition of human tryptase at 10 uM
[28] = AUC (0 to infinity) in CD1 mouse at 4 mg/kg, po; type: ADME, organism-based; design: time infinity, dose 4 mg/kg, route oral; conditions: plasma
[29] = Inhibition of bacterial prolyl oligopeptidase at 10 uM
[30] = target: Cathepsin D (Homo sapiens) (UniProt P07339); test: Inhibition of human cathepsin D at 10 uM
A2780 = test: Cytotoxicity against human A2780 cells; type: functional, cell-based
Procedure, shortened: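 Antiproliferative activity was measured in A2780 ovarian carcinoma cells with a standard colorimetric assay of cell proliferation and viability. Results are expressed as IC50.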

[31] = target: Stromelysin-1 (Homo sapiens) (UniProt P08254); test: Inhibition of human MMP3 at 10 uM
[32] = target: Prothrombin (Homo sapiens) (UniProt P00734); test: Inhibition of human thrombin at 10 uM
[33] = target: Procathepsin L (Homo sapiens) (UniProt P07711); test: Inhibition of human cathepsin L at 10 uM
[34] = target: Dipeptidyl peptidase 1 (Bos taurus) (UniProt Q3ZCJ8); test: Inhibition of bovine cathepsin C at 10 uM
Caspase-7 (Homo sapiens) = Caspase-7 (Homo sapiens) (UniProt P55210); test: Inhibition of human caspase 7 at 10 uM
Sus scrofa [35] = species on record: Sus scrofa; test: Inhibition of pig pepsin at 10 uM
Sus scrofa [36] = species on record: Sus scrofa; test: Inhibition of pig pancreatic elastase 1 at 10 uM
Caspase-2 (Homo sapiens) = Caspase-2 (Homo sapiens) (UniProt P42575); test: Inhibition of human caspase 2 at 10 uM
Caspase-3 (Homo sapiens) = Caspase-3 (Homo sapiens) (UniProt P42574); test: Inhibition of human caspase 3 at 10 uM
Caspase-9 (Homo sapiens) = Caspase-9 (Homo sapiens) (UniProt P55211); test: Inhibition of human caspase 9 at 10 uM
[37] = target: Calpain-1 catalytic subunit (Homo sapiens) (UniProt P07384); test: Inhibition of human calpain 1 at 10 uM
[38] = Protein binding in mouse plasma; type: ADME, cell-free; conditions: read-out: PPB (converted)
[39] = target: Cathepsin G (Homo sapiens) (UniProt P08311); test: Inhibition of human cathepsin G at 10 uM
[40] = target: Plasminogen (Homo sapiens) (UniProt P00747); test: Inhibition of human plasmin at 10 uM
Caspase-1 (Homo sapiens) = Caspase-1 (Homo sapiens) (UniProt P29466); test: Inhibition of human caspase 1 at 10 uM
[41] = target: Cathepsin Z (Homo sapiens) (UniProt Q9UBR2); test: Inhibition of human cathepsin Z at 10 uM
[42] = target: 72 kDa type IV collagenase (Homo sapiens) (UniProt P08253); test: Inhibition of human MMP2 at 10 uM
[43] = target: Tissue-type plasminogen activator (Homo sapiens) (UniProt P00750); test: Inhibition of human TPA at 10 uM
[44] = target: Coagulation factor VII (Homo sapiens) (UniProt P08709); test: Inhibition of human factor 7a at 10 uM
Mus musculus = test: Inhibition of 20S proteasome beta5beta1 subunit binding in human RPMI 8226 cells xenografted mouse; type: functional, organism-based
[45] = target: Neutrophil collagenase (Homo sapiens) (UniProt P22894); test: Inhibition of human MMP8 at 10 uM
[46] = target: Interstitial collagenase (Homo sapiens) (UniProt P03956); test: Inhibition of human MMP1 at 10 uM
[47] = Volume of distribution at steady state in CD1 mouse at 0.8 mg/kg, iv; type: ADME, organism-based; design: dose 0.8 mg/kg, route intravenous; conditions: in vivo, read-out: Vdss; procedure, shortened: as §2
[48] = Inhibition of chymotrypsin-like activity of human 20S proteasome in Molt4 cells; type: cell-based; conditions: molt-4
Procedure, shortened: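 Intact human leukemia Molt-4 cells were given the cell-permeable fluorogenic chymotrypsin-like substrate MeOSuc-FLF-AFC, so the read-out also reflects inhibitor cell permeability. Potency is reported as EC50.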

[49] = AUC (0 to infinity) in CD1 mouse at 0.8 mg/kg, iv; type: ADME, organism-based; design: time infinity, dose 0.8 mg/kg, route intravenous; conditions: plasma
Procedure, shortened: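 CD-1 mice received a single dose by the iv or oral route. AUC from 0 to infinity was reported with terminal half-life, Vss, clearance and absolute oral bioavailability.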

Trypsin (Homo sapiens) = Trypsin (Homo sapiens) (UniProt P07477+P07478+P35030); test: Inhibition of human trypsin at 10 uM; type: protein assay
[50] = Protein binding in rat plasma; type: ADME, cell-free; conditions: read-out: PPB (converted)

Sequence of Cathepsin E (Homo sapiens) (P14091 whole entry): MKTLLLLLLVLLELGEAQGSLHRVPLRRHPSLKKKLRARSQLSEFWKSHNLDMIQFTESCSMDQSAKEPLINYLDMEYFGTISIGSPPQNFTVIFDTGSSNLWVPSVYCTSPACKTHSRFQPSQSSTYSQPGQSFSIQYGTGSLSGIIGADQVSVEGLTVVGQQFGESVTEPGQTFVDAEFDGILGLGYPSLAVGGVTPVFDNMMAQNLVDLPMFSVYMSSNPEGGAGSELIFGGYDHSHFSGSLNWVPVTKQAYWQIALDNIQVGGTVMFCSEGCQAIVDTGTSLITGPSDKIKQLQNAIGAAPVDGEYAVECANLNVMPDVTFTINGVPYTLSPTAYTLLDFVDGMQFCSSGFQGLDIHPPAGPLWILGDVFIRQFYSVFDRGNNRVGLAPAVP
Sequence of Coagulation factor X (Homo sapiens) (P00742 41-179 limits assumed): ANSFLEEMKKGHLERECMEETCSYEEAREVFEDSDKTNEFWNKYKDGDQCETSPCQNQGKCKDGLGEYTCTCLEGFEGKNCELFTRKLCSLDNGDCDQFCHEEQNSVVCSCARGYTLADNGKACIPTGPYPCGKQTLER
Sequence of Coagulation factor X (Homo sapiens) (P00742 235-488 limits assumed): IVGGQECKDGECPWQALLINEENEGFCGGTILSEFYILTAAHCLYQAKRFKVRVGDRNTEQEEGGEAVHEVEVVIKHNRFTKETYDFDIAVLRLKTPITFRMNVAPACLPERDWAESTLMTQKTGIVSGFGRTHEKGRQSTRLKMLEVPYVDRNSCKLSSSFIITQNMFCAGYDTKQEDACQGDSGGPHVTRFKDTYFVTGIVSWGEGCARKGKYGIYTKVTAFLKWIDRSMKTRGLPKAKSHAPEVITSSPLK
Sequence of Tissue-type plasminogen activator (Homo sapiens) (P00750 36-562 limits assumed): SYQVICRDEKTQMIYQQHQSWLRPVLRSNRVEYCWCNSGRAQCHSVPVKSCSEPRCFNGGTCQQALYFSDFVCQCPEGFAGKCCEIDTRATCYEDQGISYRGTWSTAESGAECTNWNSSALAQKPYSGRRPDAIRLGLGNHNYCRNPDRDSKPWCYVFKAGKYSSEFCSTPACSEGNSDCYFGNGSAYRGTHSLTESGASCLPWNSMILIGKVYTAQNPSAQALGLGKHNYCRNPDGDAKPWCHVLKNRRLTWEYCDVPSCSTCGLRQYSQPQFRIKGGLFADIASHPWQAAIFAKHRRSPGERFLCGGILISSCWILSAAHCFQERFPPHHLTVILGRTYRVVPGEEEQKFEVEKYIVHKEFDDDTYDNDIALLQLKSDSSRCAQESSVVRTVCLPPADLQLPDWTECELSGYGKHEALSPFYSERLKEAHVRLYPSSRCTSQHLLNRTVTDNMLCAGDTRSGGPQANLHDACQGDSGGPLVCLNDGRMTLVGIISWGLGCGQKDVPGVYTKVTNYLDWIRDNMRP
Sequence of Neutrophil elastase (Homo sapiens) (P08246 whole entry): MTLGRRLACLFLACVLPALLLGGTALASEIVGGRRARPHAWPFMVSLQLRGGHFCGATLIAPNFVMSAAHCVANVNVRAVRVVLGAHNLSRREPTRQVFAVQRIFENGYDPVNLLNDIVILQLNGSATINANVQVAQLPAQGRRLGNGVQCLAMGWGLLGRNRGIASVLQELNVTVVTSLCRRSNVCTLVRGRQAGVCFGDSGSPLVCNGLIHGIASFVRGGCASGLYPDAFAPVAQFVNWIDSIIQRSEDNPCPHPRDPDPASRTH
Sequence of Caspase-3 (Homo sapiens) (P42574 29-175 limits assumed): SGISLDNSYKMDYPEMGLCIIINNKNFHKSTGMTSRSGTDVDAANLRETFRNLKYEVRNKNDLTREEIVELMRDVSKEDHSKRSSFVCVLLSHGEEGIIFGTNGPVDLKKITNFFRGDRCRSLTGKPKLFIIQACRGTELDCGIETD
Sequence of Caspase-3 (Homo sapiens) (P42574 176-277 limits assumed): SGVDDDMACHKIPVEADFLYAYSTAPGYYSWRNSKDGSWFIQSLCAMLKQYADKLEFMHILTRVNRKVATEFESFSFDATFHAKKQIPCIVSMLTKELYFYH
Sequence of Caspase-1 (Homo sapiens) (P29466 120-297 limits assumed): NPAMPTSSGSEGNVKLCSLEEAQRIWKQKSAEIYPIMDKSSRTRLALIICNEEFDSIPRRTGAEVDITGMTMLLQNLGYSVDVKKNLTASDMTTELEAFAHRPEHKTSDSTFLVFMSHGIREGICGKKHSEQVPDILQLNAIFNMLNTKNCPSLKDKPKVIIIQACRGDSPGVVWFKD
Sequence of Caspase-1 (Homo sapiens) (P29466 317-404 limits assumed): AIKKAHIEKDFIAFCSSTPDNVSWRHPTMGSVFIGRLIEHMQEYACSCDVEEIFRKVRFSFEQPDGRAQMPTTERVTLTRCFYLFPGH
Sequence of Matrilysin (Homo sapiens) (P09237 whole entry): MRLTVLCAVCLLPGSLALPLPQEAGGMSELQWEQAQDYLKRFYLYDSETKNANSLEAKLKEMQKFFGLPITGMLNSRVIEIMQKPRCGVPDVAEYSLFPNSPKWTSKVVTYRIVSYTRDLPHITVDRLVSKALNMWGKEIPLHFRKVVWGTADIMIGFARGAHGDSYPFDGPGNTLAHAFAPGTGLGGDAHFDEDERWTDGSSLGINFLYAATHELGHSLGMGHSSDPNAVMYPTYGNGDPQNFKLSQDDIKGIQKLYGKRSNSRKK
Sequence of Plasma kallikrein (Homo sapiens) (P03952 20-390 limits assumed): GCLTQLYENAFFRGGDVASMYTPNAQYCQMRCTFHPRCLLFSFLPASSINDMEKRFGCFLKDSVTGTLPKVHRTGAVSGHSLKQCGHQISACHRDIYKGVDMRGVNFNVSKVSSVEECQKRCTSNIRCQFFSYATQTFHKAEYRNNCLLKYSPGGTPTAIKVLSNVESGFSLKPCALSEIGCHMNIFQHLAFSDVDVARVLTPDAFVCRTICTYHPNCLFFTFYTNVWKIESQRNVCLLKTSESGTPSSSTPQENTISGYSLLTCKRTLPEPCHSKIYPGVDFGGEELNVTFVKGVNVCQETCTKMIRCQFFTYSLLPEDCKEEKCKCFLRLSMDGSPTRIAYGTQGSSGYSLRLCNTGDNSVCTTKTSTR
Sequence of Plasma kallikrein (Homo sapiens) (P03952 391-638 limits assumed): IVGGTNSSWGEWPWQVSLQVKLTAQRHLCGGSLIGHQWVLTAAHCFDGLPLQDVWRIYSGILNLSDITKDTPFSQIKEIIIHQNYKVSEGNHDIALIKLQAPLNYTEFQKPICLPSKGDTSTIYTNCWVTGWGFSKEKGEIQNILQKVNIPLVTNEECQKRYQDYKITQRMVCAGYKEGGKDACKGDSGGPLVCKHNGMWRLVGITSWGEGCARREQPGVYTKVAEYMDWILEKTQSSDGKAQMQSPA
Sequence of Protease (Human immunodeficiency virus 1) (Q9YQ12 as listed by the source): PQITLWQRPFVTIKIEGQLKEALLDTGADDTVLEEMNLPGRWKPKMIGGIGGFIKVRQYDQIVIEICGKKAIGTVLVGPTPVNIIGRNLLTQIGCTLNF
Sequence of Coagulation factor VII (Homo sapiens) (P08709 61-212 limits assumed): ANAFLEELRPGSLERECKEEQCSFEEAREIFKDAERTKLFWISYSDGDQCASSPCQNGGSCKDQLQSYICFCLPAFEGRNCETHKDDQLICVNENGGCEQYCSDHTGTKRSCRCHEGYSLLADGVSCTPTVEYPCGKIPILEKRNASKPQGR
Sequence of Coagulation factor VII (Homo sapiens) (P08709 213-466 limits assumed): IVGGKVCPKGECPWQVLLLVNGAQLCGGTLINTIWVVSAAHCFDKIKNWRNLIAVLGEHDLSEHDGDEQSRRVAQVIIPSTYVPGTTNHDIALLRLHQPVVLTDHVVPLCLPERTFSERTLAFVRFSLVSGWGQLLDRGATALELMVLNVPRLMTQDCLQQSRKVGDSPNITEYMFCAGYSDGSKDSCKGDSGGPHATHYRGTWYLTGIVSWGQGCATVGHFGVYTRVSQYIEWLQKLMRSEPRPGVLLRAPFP
Sequence of Neprilysin (Homo sapiens) (P08473 whole entry): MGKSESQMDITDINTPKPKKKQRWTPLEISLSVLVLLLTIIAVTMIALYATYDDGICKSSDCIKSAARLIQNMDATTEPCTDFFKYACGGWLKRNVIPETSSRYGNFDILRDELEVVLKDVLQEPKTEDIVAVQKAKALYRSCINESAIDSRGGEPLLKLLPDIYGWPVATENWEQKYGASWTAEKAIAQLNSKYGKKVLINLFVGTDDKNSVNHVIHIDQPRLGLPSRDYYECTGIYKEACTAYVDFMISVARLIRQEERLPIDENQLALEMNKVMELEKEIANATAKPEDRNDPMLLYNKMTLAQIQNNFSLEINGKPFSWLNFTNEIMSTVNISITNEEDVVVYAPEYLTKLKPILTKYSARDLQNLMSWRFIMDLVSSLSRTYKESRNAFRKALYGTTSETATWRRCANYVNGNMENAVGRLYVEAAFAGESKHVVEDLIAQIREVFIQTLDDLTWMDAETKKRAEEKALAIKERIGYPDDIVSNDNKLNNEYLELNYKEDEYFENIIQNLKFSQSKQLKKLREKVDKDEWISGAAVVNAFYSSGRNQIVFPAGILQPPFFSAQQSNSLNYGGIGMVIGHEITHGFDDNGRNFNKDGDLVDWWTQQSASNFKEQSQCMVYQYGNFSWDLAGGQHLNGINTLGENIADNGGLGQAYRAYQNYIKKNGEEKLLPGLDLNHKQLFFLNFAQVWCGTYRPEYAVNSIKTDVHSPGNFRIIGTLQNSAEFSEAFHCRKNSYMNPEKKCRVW
Sequence of Chymase (P23946 whole entry): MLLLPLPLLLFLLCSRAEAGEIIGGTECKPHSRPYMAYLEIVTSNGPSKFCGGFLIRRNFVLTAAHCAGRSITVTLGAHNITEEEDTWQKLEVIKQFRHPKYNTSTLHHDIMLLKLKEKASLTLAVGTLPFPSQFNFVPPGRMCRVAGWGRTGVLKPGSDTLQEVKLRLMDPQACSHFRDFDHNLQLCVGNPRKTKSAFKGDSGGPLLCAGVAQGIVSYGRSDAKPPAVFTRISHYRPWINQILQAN
Sequence of Chymase (Homo sapiens) (P23946 whole entry): as above

CC(C)C[C@H](NC(=O)[C@H](Cc1ccccc1)NC(=O)c1cnccn1)B(O)O [BORTEZOMIB]
half-life [1]: 16 min | half-life [2]: 37 min | IC50 (Cathepsin G): 520 nM | inhibition [3]: -2% | IC50 [4]: 1220 nM | IC50 [5]: 3.8 nM | inhibition [6]: 4% | inhibition [7]: -3% | inhibition [8]: 8% | inhibition (Renin (Homo sapiens)): -1% | inhibition [9]: 6% | inhibition (Homo sapiens [10]): 86% | IC50 (Chymase): 1190 nM | inhibition [11]: 48% | inhibition [12]: -7% | half-life [13]: 21 min | half-life [14]: 4.08 days | inhibition [15]: 9% | half-life [16]: 2.92 days | inhibition [17]: 27% | inhibition (Chymase (Homo sapiens)): 95% | bioavailability [18]: 11% | inhibition (Caspase-8 (Homo sapiens)): -4% | inhibition [19]: 26% | inhibition [20]: 2% | half-life [21]: > 40 min | clearance [22]: 14.3 mL/min/kg | IC50 [23]: 500 nM | fraction unbound [24]: 0.058 | inhibition [25]: -6% | inhibition [26]: 1% | inhibition (Homo sapiens [27]): 0% | AUC(0-inf) [28]: 499 ng·h/mL | inhibition [29]: 9% | inhibition [30]: -1% | IC50 (A2780): 1.7 nM | inhibition [31]: -1% | inhibition [32]: 2% | inhibition [33]: 50% | inhibition [34]: 5% | inhibition (Caspase-7 (Homo sapiens)): 1% | inhibition (Sus scrofa [35]): 8% | inhibition (Sus scrofa [36]): -1% | inhibition (Caspase-2 (Homo sapiens)): 1% | inhibition (Caspase-3 (Homo sapiens)): 2% | inhibition (Caspase-9 (Homo sapiens)): 0% | inhibition [37]: 0% | fraction unbound [38]: 0.049 | inhibition [39]: 96% | inhibition [40]: 22% | inhibition (Caspase-1 (Homo sapiens)): 0% | inhibition [41]: 27% | inhibition [42]: -1% | inhibition [43]: 1% | inhibition [44]: 4% | Activity (Mus musculus): inactive | inhibition [45]: 3% | inhibition [46]: 6% | Vd [47]: 102 L/kg | EC50 [48]: 21 nM | AUC(0-inf) [49]: 927 ng·h/mL | inhibition (Trypsin (Homo sapiens)): -1% | fraction unbound [50]: 0.069

CC(C)C[C@H](NC(=O)[C@@H](NC(=O)c1csc(-c2ccccc2)n1)[C@@H](C)O)B(O)O
IC50 [5]: 4.6 nM | IC50 [23]: 590 nM | IC50 (A2780): 28 nM | EC50 [48]: 16 nM

CC(C)C[C@H](NC(=O)[C@@H](NC(=O)c1ccc2ccccc2n1)[C@@H](C)O)B(O)O
IC50 [5]: 6.8 nM | IC50 [23]: 1300 nM | IC50 (A2780): 20.9 nM | EC50 [48]: 32 nM

CC(C)C[C@H](NC(=O)[C@@H](NC(=O)c1ccc(-c2ccccc2)cc1)[C@@H](C)O)B(O)O
IC50 [5]: 0.9 nM | IC50 [23]: 600 nM | IC50 (A2780): 4.9 nM | EC50 [48]: 21 nM

CC(C)C[C@H](NC(=O)[C@@H](NC(=O)c1cnccn1)[C@@H](C)O)B(O)O
IC50 [5]: 42 nM | EC50 [48]: 1350 nM

CC(C)C[C@H](NC(=O)[C@@H](NC(=O)c1cc(-c2ccccc2)ccn1)[C@@H](C)O)B(O)O
IC50 [5]: 2 nM | IC50 [23]: 290 nM | IC50 (A2780): 5.1 nM | EC50 [48]: 18.6 nM

CC(C)C[C@H](NC(=O)[C@@H](NC(=O)c1cccc(-c2ccccc2)c1)[C@@H](C)O)B(O)O
IC50 [5]: 0.8 nM | IC50 [23]: 900 nM | IC50 (A2780): 4.8 nM | EC50 [48]: 16.9 nM

CC(C)C[C@H](NC(=O)[C@@H](NC(=O)c1ncccc1-c1ccccc1)[C@@H](C)O)B(O)O
IC50 [5]: 8.8 nM | IC50 [23]: 460 nM | EC50 [48]: 13000 nM

CC(C)C[C@H](NC(=O)[C@@H](NC(=O)c1ccc2ccccc2c1)[C@@H](C)O)B(O)O
IC50 [5]: 1.6 nM | IC50 [23]: 500 nM | IC50 (A2780): 5.3 nM | EC50 [48]: 27 nM

CC(C)C[C@H](NC(=O)[C@@H](NC(=O)c1cnc(-c2ccccc2)cn1)[C@@H](C)O)B(O)O
IC50 [5]: 1.8 nM | IC50 [23]: 270 nM | IC50 (A2780): 8.2 nM | EC50 [48]: 21 nM

CC(C)C[C@H](NC(=O)[C@@H](NC(=O)c1cncc(-c2ccccc2)n1)[C@@H](C)O)B(O)O
IC50 [5]: 2.3 nM | IC50 [23]: 280 nM | IC50 (A2780): 9.8 nM | EC50 [48]: 27 nM
